Results collected from several papers.
Each line is one published result; the experiments were not run side by side.
Target: MAP/microtubule affinity-regulating kinase 3 (MARK3, Homo sapiens, UniProt P27448)

Compound | read-out | mode | technique | concentration | measurement | result
Cc1nn(CC(F)(F)F)cc1Nc1ncc(C2CC2)c(NCc2ccc(S(N)(=O)=O)cc2)n1 | enzyme activity | inhibitor | radiometric | 1 µM | remaining activity | 111%
Nc1c(C(=O)NCc2ccc(C(=O)NCCCC3CCCCC3)cc2)cnn1-c1ccccc1 | cell-free assay |  | competition with immobilised ligand | 0.1 µM | remaining binding | 78%
CNc1cccc2cc(C(=O)Nc3ccc(C(=O)O)cc3)c(=O)[nH]c12 | enzyme activity | inhibitor |  | 10 µM | inhibition | -10%
O=C(Nc1cccc(Nc2ncc(Br)c(NCCc3cnc[nH]3)n2)c1)N1CCCC1 | enzyme activity | inhibitor | radiometric | 1 µM | remaining activity | -1%
C[C@H](NC(=O)c1cnc2n1[C@](C)(Cc1ccc(C#N)cc1)C(=O)N2c1cc(Cl)c(F)c(Cl)c1)C(=O)NC1(c2ccccn2)CC1 | cell-free assay |  | competition with immobilised ligand | 1 µM | remaining binding | 92%
CCN(CC)CCNC(=O)c1c(C)[nH]c(/C=C2\C(=O)Nc3ccc(F)cc32)c1C | cell-free assay |  |  | 0.5 µM | remaining signal | 30.4%
Cc1nn(CC(F)(F)F)cc1Nc1nccc(NCCCNC(=O)C2CCC2)n1 | enzyme activity | inhibitor | radiometric | 1 µM | remaining activity | 126%
CCOC(=O)c1cc2cc(-c3cc(C(=O)NCc4ccc(C(=O)O)cc4)nn3C)ccc2[nH]1 | cell-free assay |  | competition with immobilised ligand | 0.1 µM | remaining binding | 93%
Cc1nn(CC(F)(F)F)cc1Nc1nccc(NCc2ccc(S(N)(=O)=O)cc2)n1 | enzyme activity | inhibitor | radiometric | 1 µM | remaining activity | 122%
CN(C)c1ncnc(-c2ccc3nc(Nc4cc(CN5CCN(C(=O)CC(F)(F)F)CC5)ccn4)[nH]c3c2)c1Cl | cell-free assay |  | competition with immobilised ligand | 1 µM | remaining binding | 100%
FC(F)(F)Oc1cccc(-c2cnc3ccc(-c4ccncc4)nn23)c1 | enzyme activity | inhibitor | radiometric | 5 µM | activity vs control | 95%
COc1cc2ncnc(Nc3ccc(Oc4ccccc4)cc3C)c2cc1OC | enzyme activity | inhibitor |  | 1 µM | inhibition | 8%
CC(=O)N1CCC(c2ccc(C(=O)NC(=N)N)cc2C(F)(F)F)CC1 | cell-free assay |  | competition with immobilised ligand | 1 µM | remaining binding | 88%
O=C(Nc1cnn(-c2csc(C(=O)NC3COC3)c2)c1)Nc1ccccc1Cl | enzyme activity | inhibitor |  | 5 µM | remaining activity | 98.2%
CCCCNc1ncc2c(-c3ccc(F)cc3)nn(C[C@H]3CC[C@H](N)CC3)c2n1 | target engagement in cells | inhibitor | chemoproteomics | 20 mM | inhibition | 33.9%
CSc1cccnc1N1CCN(Cc2nc3ccccc3[nH]2)CC1 | cell-free assay |  | competition with immobilised ligand | 1 µM | remaining binding | 98%
COc1cc(Nc2cnc(C#N)c(O[C@H](C)CN(C)C)n2)ncc1-c1cnn(C)c1 | enzyme activity | inhibitor | radiometric | 10 µM | remaining activity | 69%
N#CCCc1ccc2c(c1)-c1[nH]c3ccc([N+](=O)[O-])cc3c1CC(=O)N2 | cell-free assay |  |  | 0.5 µM | remaining signal | 67.3%
Cc1nn(CC(F)(F)F)cc1Nc1ncc(C2CC2)c(NCCCNC(=O)C2CCC2)n1 | enzyme activity | inhibitor | radiometric | 1 µM | remaining activity | 96%
CC/C(=N\NC(=O)NCc1cccc(O)c1)c1ccc(O)c(C)c1O | enzyme activity | inhibitor |  | 0.1 µM | inhibition | -16.8%
Cn1nc(C(F)(F)F)cc1-c1cnc(N2CCc3cc(S(=O)(=O)Nc4c(F)cc(Cl)cc4F)cc(N4CCCC4=O)c32)nc1 | binding |  | competition with immobilised ligand | 1 µM | remaining binding | 12%
Cc1nn(CC(F)(F)F)cc1Nc1ncc(Br)c(NCCCNC(=O)C2CCC2)n1 | enzyme activity | inhibitor | radiometric | 1 µM | remaining activity | 35%
